High-throughput results deposited in PubChem BioAssay by several laboratories.
This is a sample that favours compounds with a hit; in the whole collection about 1.4% have one here.
Furin inhibitor = human furin inhibition; P09958; purified furin, fluorogenic substrate cleavage; inhibition, % at 20 µM or 30 µM; hit rate 0.061% among 220,000; in the data active means inhibition above about 25%
KLK5 inh = kallikrein 5 (human) inhibition; recombinant hK5, fluorogenic AMC substrate cleavage; inhibition, % at 5 µM; hit rate 0.59% among 210,000;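 active means inhibition of 40% or more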
Target sequence (Q9Y337 67-293 limits assumed): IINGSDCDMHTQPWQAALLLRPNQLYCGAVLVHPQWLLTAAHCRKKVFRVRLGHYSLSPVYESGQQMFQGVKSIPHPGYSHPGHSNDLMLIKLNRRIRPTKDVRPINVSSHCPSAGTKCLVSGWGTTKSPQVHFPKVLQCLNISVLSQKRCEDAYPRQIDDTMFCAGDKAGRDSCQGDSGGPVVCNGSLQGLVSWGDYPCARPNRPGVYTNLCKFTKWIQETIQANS
FXIa inh = blocks human coagulation factor XIa protease activity; purified FXIa, Boc-Glu-Ala-Arg-AMC fluorogenic substrate; inhibition, % at 5 µM; hit rate 0.14% among 220,000; AID 798;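 active means inhibition of at least 40%; inactive means inhibition below 40%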;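 further: fluorescence of freed AMC excited at 355 nm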
Thrombin inh = blocks human thrombin protease activity; inhibition, % at 5 µM; hit rate 0.26% among 220,000; P00734; alpha-thrombin, Boc-VPR-AMC fluorogenic substrate cleavage; AID 1046;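 active means inhibition at or above 40%; inactive means inhibition below 40%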
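Test system: human alpha-thrombin; medium: pH 7.5 Tris-saline with Tween 20; times: reaction at room temperature; signal: AMC fluorescence at 355 nm excitation and 460 nm emission; also added: Boc-VPR-AMC substrate, 15 µM final; dosing: one concentration per compound, 5 µM, with 0.2% DMSO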
Calpain2 inh = inhibitors of pig calpain II | inhibition, % at 16 µM | hit rate 0.37% among 220,000 | purified calpain II, fluorogenic peptide substrate, 30 min | AID 1236;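 active means inhibition above about 50%, limit read from the data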
FXIIa inh = inhibitors of human coagulation factor XIIa; hit rate 0.3% among 220,000; AID 800; inhibition, % at 5 µM; P00748; purified FXIIa, Boc-QGR-AMC fluorogenic substrate, 2 h; in the data active means inhibition above about 40%
Numbers stand for hits; 0 = inactive; - = not tested or not shown.

SMILES	Furin inhibitor	KLK5 inh	FXIa inh	Thrombin inh	Calpain2 inh	FXIIa inh
COc1ccc(N=C(N)SCc2ccccn2)cc1	0	0	0	0	0	0
O=C(Nc1cccc(F)c1)C1CC(=O)N(c2ccc(Cl)cc2)C1 (stereo unspecified)	0	0	0	0	0	0
CCCCCCCNC1=CC(=O)CC(c2ccccc2)C1 (stereo unspecified)	0	0	0	0	74	0
COc1ccc(NC(=S)Nc2ccc3cn[nH]c3c2)cc1	0	0	0	49.0	0	0
CCN(CC)S(=O)(=O)c1ccc(C(=O)NCCc2ccccn2)cc1	0	0	0	0	0	0
Cn1c(N)c(C(=O)COC(=O)CCCc2nc3ccccc3s2)c(=O)n(C)c1=O	0	0	0	0	51	0
CCCCCCCCNC1=CC(=O)CC(C)(C)C1	0	50	0	0	0	0
O=C(Nc1ccc(Cl)c(Cl)c1)OCCNC(=O)c1cccc(Cl)c1	0	0	0	0	65	0
CCOC(=O)C1=C(c2ccccc2)NC(SC)=C(C#N)C1c1cccnc1 (stereo unspecified)	0	0	0	0	0	0
Cc1cccc(OCc2nnc(SCC(=O)c3cccs3)n2C)c1C	0	0	0	0	0	0
CCN(CC)CCCN(Cc1cc2cc3c(cc2[nH]c1=O)OCO3)C(=S)Nc1ccccc1OC	0	51.9	0	44.5	0	0
COc1ccc(N2C(=O)N(Cc3ccc(C)cc3)c3ccccc3S2(=O)=O)cc1	0	0	0	0	50.2	0
CN(Cc1cccc(-n2cccn2)c1)Cc1cn(C)nc1-c1ccccc1F	0	0	0	0	0	0
CCCC(=O)n1nc(-c2ccc(Cl)cc2)nc1SC	0	0	0	52.2	0	0
CS(=O)(=O)N(CC(=O)Nc1ccc2c(c1)OCCO2)Cc1ccc(Cl)cc1	0	48	0	0	0	0
CC12COC3(C(=O)Nc4nccs4)CC1CCC32C (stereo unspecified)	0	71.8	0	0	0	0
COC(=O)C(C)N(c1ccc(OC)cc1)S(C)(=O)=O (stereo unspecified)	0	0	0	0	0	0
CN(c1ccccc1)S(=O)(=O)c1ccc(NC(=S)NC(=O)c2ccccc2)cc1	0	0	0	0	0	95
COc1ccc(N(C(=O)C(C)C)S(=O)(=O)c2cccc([N+](=O)[O-])c2)cc1	0	0	0	0	0	0
CCC(C)[C@@H](NC(=O)OC(C)(C)C)c1nnc(S(=O)(=O)Cc2cccc(C)c2)o1 (stereo partly specified)	0	0	0	50.6	0	0
N#Cc1c2c(c(Nc3ccc(O)cc3)n3c1nc1ccccc13)CCC2	0	44	0	0	0	0
CC1(C)CN(c2ccccc2)N(C(=O)c2ccc(C#N)cc2)C1=O	0	0	0	0	0	0
C/C(=C\C(=O)c1ccc(C)cc1)Nc1cccc(O)c1	0	0	0	0	0	0
Cc1cc(NC(=O)CSc2nc3ccccc3c(=O)n2-c2ccccc2)no1	0	43	0	0	0	0
COc1ccc(CNC(=O)NC(C)(C)c2cccc(C(C)(C)NC(=O)NCc3ccc(OC)cc3)c2)cc1	0	44	0	0	0	0
SMILES	Furin inhibitor	KLK5 inh	FXIa inh	Thrombin inh	Calpain2 inh	FXIIa inh
C/C=C(\C)C(=O)OC1c2c(ccc3ccc(=O)oc23)OC(C)(C)C1OC(C)=O (stereo unspecified)	0	0	45.4	0	0	0
O=C(CCSc1ccccc1)NC(=O)COC(=O)C1CCCCC1	0	0	0	0	59.6	-
Cc1ccc(C(=O)NC(=S)Nc2ccc(S(=O)(=O)N(C)c3ccccc3)cc2)cc1	0	0	0	0	0	0
COC(=O)c1ccc(C2NC(=O)c3c(sc(C)c3C)N2)cc1 (stereo unspecified)	0	0	0	0	0	0
C=CCC1(N(C(C)=O)c2ccccc2C)CCCCC1	0	0	0	0	0	0
O=C1CSC(c2cccc([N+](=O)[O-])c2)N1c1c(F)cccc1F (stereo unspecified)	0	0	0	0	0	0
CC(C)C(NC(=O)CC12CC3CC(CC(C3)C1)C2)C(=O)O (stereo unspecified)	0	0	0	0	0	46.7
O=C(Oc1ccc(=O)n(-c2ccccc2)n1)c1ccc(F)cc1	0	0	0	0	0	0
CC(=O)Nc1ccc(NC(=O)CCn2c(=S)oc3ccccc32)cc1	0	0	0	0	0	49
CCOC(=O)C(CC)(CCC(=O)OC)c1csc(Nc2ccccc2O)n1 (stereo unspecified)	0	0	0	65.9	0	0
COc1ccc(/C=C/C(=O)N2CCN(S(=O)(=O)/C=C/c3ccccc3)CC2)cc1OC	0	0	0	0	0	0
Cc1nnc2c(-c3ccccc3)nc3ccccc3n12	0	0	0	44.6	0	0
COc1ccccc1/C=N/NC(=O)CNC(=O)c1ccccc1	0	0	0	0	0	0
CCOc1cc(C(=O)N/N=C/c2ccsc2)cc(OCC)c1OCC	0	0	0	0	0	0
CCCC(=O)NC(=S)Nc1ccccc1C(=O)OC	0	0	0	0	0	0
CC(C)(C)NC(=O)C(c1cccs1)N(C(=O)c1csnn1)c1cccc(F)c1 (stereo unspecified)	0	0	0	0	0	0
C[C@H](NC(=O)c1ccccc1Cl)C(=O)OC(C(=O)Nc1cc(C(F)(F)F)ccc1Cl)c1ccccc1 (stereo partly specified)	0	0	0	0	0	0
CC1CN(C2CCCCC2)c2nc3c(c(=O)[nH]c(=O)n3C)n2C1 (stereo unspecified)	0	0	0	0	0	0
CCN1C(=O)c2n[nH]c(C(=O)OC)c2C1=O	0	90.1	0	0	0	43.7
CCCC1CC(=O)OC1(C)C(=O)CSc1n[nH]c(-c2ccccc2)n1 (stereo unspecified)	0	0	0	0	0	0
C=CCc1cc(/C=C/c2nc(O)c([N+](=O)[O-])c(=O)[nH]2)cc(OC)c1O	0	0	0	0	0	0
O=C(Cc1c[nH]c2ccccc12)N1CCc2ccccc21	35	0	0	0	0	0
O=C(Nc1nc(-c2cccs2)cs1)c1ccc(Cl)cc1	0	0	43	75	0	0
Cn1c(=O)c2c(nc(CN3CCN(C(=O)c4ccco4)CC3)n2Cc2cccc(Cl)c2)n(C)c1=O	0	0	0	0	0	0
CS(=O)(=O)N(CC(=O)NCc1ccco1)Cc1ccc(Cl)cc1	0	78	0	0	0	0
SMILES	Furin inhibitor	KLK5 inh	FXIa inh	Thrombin inh	Calpain2 inh	FXIIa inh
COC(=O)CSc1nnc(-c2sc3cc(OC)ccc3c2Cl)n1C	0	0	0	0	0	48
Cc1ccccc1C(=O)Oc1ccc(Sc2ccc(O)cc2)cc1	0	0	0	0	113	0
Cc1ccc(NCc2nnc(SCCN3CCCCC3)n2CC2CCCO2)c(C)c1 (stereo unspecified)	0	0	0	0	0	0
Clc1ccc2nc(-c3ccccn3)c(Nc3ccc4c(c3)OCO4)n2c1	0	0	0	0	56.0	0
COc1ccccc1OCC(O)CN1C(=O)NC(C)(C)C1=O (stereo unspecified)	0	63.7	0	0	0	0
O=C(OCC(=O)N1CCc2ccccc21)c1ccccc1	0	0	0	0	0	0
CC1Cn2c(nnc2-c2cc3ccccc3cc2O)S1 (stereo unspecified)	0	44	0	0	0	0
O=C1Nc2ccccc2N(O)N1c1ccc(S(=O)(=O)Nc2ccccn2)cc1	0	0	0	0	0	0
COC(=O)c1cc(CSc2nnc(NC3CCCCC3)s2)oc1C	0	42.0	0	0	0	0
CCOc1ccc(C2C(C#N)=C(N)Oc3cc(C)oc(=O)c32)cc1 (stereo unspecified)	0	0	0	-	0	0
